Screening results (PubChem)
AHR act – AHR activators, primary screen, cell-based, luminescence, luciferase reporter, human; Aryl hydrocarbon receptor (Homo sapiens), P35869; 320,000 compounds, 2.5% hits; AHR-responsive luciferase reporter cells; activation, % at 5 µM; in the data active = activation above about 47%
PERK inh – block of dimerizer-induced PERK translation repression, primary screen, PERK inhibitor project, CHO PERK-DD cells, SEAP luminescence, HTS; inhibition, % at 5.6 µM; CHO PERK-DD fusion, SEAP luminescence translation reporter; 220,000 compounds, 0.17% hits; AID 1416, 2008; Eukaryotic translation initiation factor 2-alpha kinase 3 (Homo sapiens), Q9NZJ5;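 active = inhibition above the mean inhibition of all tested compounds plus 3 SD, set separately per screening campaign, cut at about 2.9% in these data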;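 note: PERK kinase domain activated by AP20187 dimerizer at 100 nM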
NF-kB neuron act – activators of NF-kB expression in neurons, primary screen, cell-based, HTS. human neuronal cells, NF-kB reporter expression; hits give high values. fold change at 12.5 µM. 190,000 compounds, 1.6% hits. AID 1239, 2008; in the data active = fold change above about 3.3
STAT1 act – STAT1 signaling activators, primary screen, cell-based, HTS, luciferase reporter. NIH 3T3 STAT1-luciferase reporter, IFN-gamma, luminescence; 100% = IFN-gamma alone, no compound. activation (% of control), % at 5.5 µM. 200,000 compounds, 2.6% hits. AID 932, 2007;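 active = activation above the screen-wide mean activation plus 3 SD, cut at about 130% in these data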
APP 5'UTR act – activators of APP 5'UTR luciferase reporter, primary screen, SH-SY5Y cells | SH-SY5Y APP 5'UTR luciferase reporter, luminescence; zero percent = DMSO vehicle wells | activation, % at 2 µM | 190,000 compounds, 1% hits | AID 1276, 2008;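 active = activation above a set limit, based on mean plus 3 SD of controls, cut at about 140% in these data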
MDM2 E3 inh – MDM2-luciferase reporter signal enhancers, primary screen, MDM2 E3 ligase inhibitor project, cell-based, luminescence, 1536-well | 210,000 compounds, 0.11% hits | signal enhancement, % at 5 µM | E3 ubiquitin-protein ligase Mdm2 (Homo sapiens), Q00987 | AID 1230, 2008 | cell-based MDM2 ubiquitination luciferase reporter, 2 h; 0 = plate control, 100 = twice control, blank-subtracted;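 active = signal enhancement of 30% or more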;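 note: luminescence tracks abundance of the self-degrading MDM2-luciferase fusion protein; higher signal means inhibition of MDM2 E3 ligase activity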
Target sequence (Q00987 whole entry, looked up, the tested form may be a part): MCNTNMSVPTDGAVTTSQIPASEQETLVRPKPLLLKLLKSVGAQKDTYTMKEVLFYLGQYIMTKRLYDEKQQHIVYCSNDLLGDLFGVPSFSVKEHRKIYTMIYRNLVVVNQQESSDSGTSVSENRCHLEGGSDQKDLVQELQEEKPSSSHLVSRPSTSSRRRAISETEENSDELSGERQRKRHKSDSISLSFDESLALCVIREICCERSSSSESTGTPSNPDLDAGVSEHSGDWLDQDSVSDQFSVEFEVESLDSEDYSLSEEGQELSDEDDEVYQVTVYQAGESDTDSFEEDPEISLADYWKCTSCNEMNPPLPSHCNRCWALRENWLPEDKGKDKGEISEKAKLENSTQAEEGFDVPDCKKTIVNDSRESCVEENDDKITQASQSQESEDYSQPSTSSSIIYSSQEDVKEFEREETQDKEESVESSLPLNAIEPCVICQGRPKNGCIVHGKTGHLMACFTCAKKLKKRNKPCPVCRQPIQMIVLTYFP
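Buffer or medium: Cells held in DMEM | Assay system: Stable mammalian line carrying autodegrading MDM2–luciferase fusion reporter | Quantity: 2000 cells/well | Times: 4 h settle plus 2 h compound, 37 °C | Doses: One concentration, 5 µM, with 0.2% DMSO | Technique: Luminescence with SteadyLite reagent, 15 min at room temperature | Benchmarks: Plate controls and plate blanks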
Large screens that a line does not name were inactive. Sampled rows, rich in hits. Any-hit rate of the full collection: about 4.5%.

Cc1c(C(=O)Nc2ccc(Cl)cn2)oc2ccccc12	AHR act 64
c1ccc2c(CSc3ncnc4nc[nH]c34)cccc2c1	none
CCC(=O)Nc1cccc(NC(=O)CSc2nc3c(c(=O)n(C)c(=O)n3C)n2C)c1	none (no result: PERK inh, NF-kB neuron act, STAT1 act, APP 5'UTR act, MDM2 E3 inh)
CCOc1ccc2ccccc2c1CNCCN1CCOCC1	NF-kB neuron act 7.7
COc1ccc(/C=N/Nc2nncc3ccccc23)c(OC)c1	STAT1 act 147.2
O=C1N[C@@H](Cc2c[nH]c3ccccc23)COC(=O)[C@@H](Cc2ccc(F)cc2)CC/C=C/C[C@@H]1CC(=O)N(CCO)Cc1ccccc1	none (no result: PERK inh, NF-kB neuron act, STAT1 act, APP 5'UTR act, MDM2 E3 inh)
Cc1ccc(OCc2nc(C#N)c(NCc3ccc4c(c3)OCO4)o2)cc1	none
CCOc1ccc(N(C)S(=O)(=O)c2ccc3[nH]cc(C(=O)NCCCOC)c(=O)c3c2)cc1	AHR act 47.8 (no result: PERK inh, NF-kB neuron act, STAT1 act, APP 5'UTR act, MDM2 E3 inh)
COc1cc([N+](=O)[O-])ccc1N/C=C/C(=O)c1cccs1	AHR act 51, NF-kB neuron act 4.3, APP 5'UTR act 136
COc1ccc([N+](=O)[O-])c(OC)c1C(=O)NC(=O)Nc1c(F)cc(F)cc1F	none (no result: NF-kB neuron act, STAT1 act, APP 5'UTR act)
Cc1c(=O)n(OCc2ccccn2)c2ccccc2[n+]1[O-]	AHR act 52
CCOC(=O)c1c(N)n[nH]c1-c1ccc(OC)cc1	none
Clc1ccc(-c2nc3ccncc3[nH]2)cc1	STAT1 act 141
COc1ccccc1CN1C(=NC(=O)C2CCCCC2)SC2CS(=O)(=O)CC21 (stereo unspecified)	none (no result: PERK inh, NF-kB neuron act, STAT1 act, APP 5'UTR act, MDM2 E3 inh)
CN(C)c1ccc(NC(=O)c2ccc(N3CCOCC3)nc2)cc1	none (no result: PERK inh, NF-kB neuron act, STAT1 act, APP 5'UTR act, MDM2 E3 inh)
N#Cc1ccc(-c2ccccc2)nc1SCC(=O)c1cc2ccccc2oc1=O	AHR act 55.2
Nc1cc(=O)nc(SCC(=O)Nc2cccc3ccccc23)n1CCc1ccccc1	none
Cc1cccc(C)c1NC(=O)CNC(=O)Cc1c[nH]c2ccccc12	none (no result: PERK inh, NF-kB neuron act, STAT1 act, APP 5'UTR act, MDM2 E3 inh)
CCOc1ccc(NC(=O)CN(C)CC(=O)Nc2cc(Cl)ccc2C#N)cc1OCC	AHR act 55
O=C(C1CCC(=O)N(C2CC2)C1)N1CCC(Oc2ccccc2F)CC1 (stereo unspecified)	none (no result: PERK inh, NF-kB neuron act, STAT1 act, APP 5'UTR act, MDM2 E3 inh)
C/C(=N/NC(=O)c1cc(C(C)C)[nH]n1)c1cccs1	NF-kB neuron act 3.41
CN(Cc1cn[nH]c1-c1ccc(-c2ccccc2)cc1)CC1CCOCC1	none (no result: NF-kB neuron act, STAT1 act, APP 5'UTR act)
COc1cc(OC)cc(C(=O)N[C@H](C(=O)Nc2c(C)n(C)n(-c3ccccc3)c2=O)C(C)C)c1	none (no result: PERK inh, NF-kB neuron act, STAT1 act, APP 5'UTR act, MDM2 E3 inh)
O=C1/C(=C\c2ccc([N+](=O)[O-])cc2)CCc2ccccc21	APP 5'UTR act 136
Nc1ccccc1N1C(=O)c2cccc3cccc(c23)C1=O	AHR act 67 (no result: PERK inh, NF-kB neuron act, STAT1 act, APP 5'UTR act, MDM2 E3 inh)
Cc1ccccc1-c1nc2cc(Cl)ccc2o1	AHR act 75
O=C(c1ccc(Cl)cc1)N(Cc1ccco1)C1CCS(=O)(=O)C1 (stereo unspecified)	none (no result: PERK inh, NF-kB neuron act, STAT1 act, APP 5'UTR act, MDM2 E3 inh)
CCc1nnc(NC(=O)c2cc(-c3ccncc3)nc3ccccc23)s1	AHR act 62 (no result: NF-kB neuron act, STAT1 act, APP 5'UTR act)
CCOc1ccc(Nc2ccc(C(=O)O)cc2[N+](=O)[O-])cc1	none (no result: PERK inh, NF-kB neuron act, STAT1 act, APP 5'UTR act, MDM2 E3 inh)
Cc1ccc(Cn2c(=O)n(C)c(=O)c3sccc32)cc1	none (no result: PERK inh, NF-kB neuron act, STAT1 act, APP 5'UTR act, MDM2 E3 inh)
CCOC(=O)C1CCN(C(=O)COC(=O)C23CC4CC(CC(C4)C2)C3)CC1	none (no result: PERK inh, NF-kB neuron act, STAT1 act, APP 5'UTR act, MDM2 E3 inh)
CC(=O)N1C(C(=O)O)CSC1c1ccc(C)cc1 (stereo unspecified)	NF-kB neuron act 4.19 (no result: PERK inh, STAT1 act)
O=C(CSc1ccc(-c2cccs2)nn1)NCCc1ccccc1	none
COc1ccc(C(=O)N/C(=C\c2ccco2)C(=O)NCCN2CCOCC2)cc1	none (no result: PERK inh, NF-kB neuron act, STAT1 act, APP 5'UTR act, MDM2 E3 inh)
COCCN1CCN(C(=O)c2cc(COc3ccc(Cl)cc3OC)on2)CC1	none (no result: PERK inh, NF-kB neuron act, STAT1 act, APP 5'UTR act, MDM2 E3 inh)
COc1ccccc1NC(=O)c1c[nH]c2ccccc12	AHR act 60.5 (no result: PERK inh, NF-kB neuron act, STAT1 act, APP 5'UTR act, MDM2 E3 inh)
COc1ccccc1NC(C)C(=O)N/N=C/c1ccccc1OCc1cccc(Br)c1 (stereo unspecified)	AHR act 52
Cc1ccccc1N(CC(=O)Nc1ccc(F)cc1)S(C)(=O)=O	AHR act 69
